Reference: paper PMC5609517 (Chemical Science, 2017)

What was measured:
MDCK cells = assay: Imaging of carbon monoxide in living cells with fluorescent probe COP-1; type: cell-based, Canine; details: 10 μM, at 8 and 37 °C, against respective iCORM (50 μM)
How it was run: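 MDCK cells exposed at 37 °C and at 8 °C to test compound (10 μM) or to its CO-depleted product (iCORM, 50 μM) as comparator. Intracellular CO was detected with the CO-selective fluorescent probe COP-1, read as intracellular fluorescence.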

[1] = type: physicochemical; details: solutions in aqueous media at pH < 7, prolonged periods (>1 week)

In the case of CC12C(=O)C(C)(C(c3ccccc3)=C1c1ccccc1)C1(Br)C(=O)N(CCNCCN)C(=O)C21.O=C(O)C(F)(F)F.O=C(O)C(F)(F)F (centres unmarked) [oCOm-23], the “CO delivery to cells / increased intracellular CO levels (COP-1)” value (MDCK cells) is reported as “confirmed” and the “formation of the corresponding iCORM” value [1] is reported as “no sign of the formation”.
